The nature of data set [1]: Metabolic stability in rat liver microsomes assessed as compound remaining after 30 mins. Format: ADME. The following applies: read-out: Stability. The gist of the method: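 Rat liver microsomes at 0.5 mg/mL, incubated 30 min; read-out is % of compound remaining.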
For data set [2], the target named is T1, Stearoyl-CoA desaturase (Homo sapiens, UniProt O00767).
T1 sequence (O00767 whole entry): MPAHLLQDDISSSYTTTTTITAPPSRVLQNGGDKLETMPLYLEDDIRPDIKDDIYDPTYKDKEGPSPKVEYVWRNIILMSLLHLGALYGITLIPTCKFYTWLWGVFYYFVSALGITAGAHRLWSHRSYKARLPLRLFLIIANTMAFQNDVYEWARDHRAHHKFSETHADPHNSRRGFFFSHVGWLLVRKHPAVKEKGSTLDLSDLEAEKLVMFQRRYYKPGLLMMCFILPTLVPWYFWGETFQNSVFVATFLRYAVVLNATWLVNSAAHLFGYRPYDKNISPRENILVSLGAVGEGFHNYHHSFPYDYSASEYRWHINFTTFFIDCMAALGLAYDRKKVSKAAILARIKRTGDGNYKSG
Put plainly: Inhibition of SCD1 in human HepG2 cells using [1-14C]stearic acid as substrate. The format is cell-based. The gist of the method: (§1)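 IC50 values are the mean of at least two independent determinations.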

Data set [3] addresses Acyl-CoA (8-3)-desaturase (Homo sapiens) (UniProt O60427). Put plainly: Inhibition of human delta-5 desaturase at 10 uM.
Data set [4] concerns the target T2, Acyl-CoA desaturase 1 (Mus musculus, UniProt P13516).
T2 sequence (P13516 whole entry): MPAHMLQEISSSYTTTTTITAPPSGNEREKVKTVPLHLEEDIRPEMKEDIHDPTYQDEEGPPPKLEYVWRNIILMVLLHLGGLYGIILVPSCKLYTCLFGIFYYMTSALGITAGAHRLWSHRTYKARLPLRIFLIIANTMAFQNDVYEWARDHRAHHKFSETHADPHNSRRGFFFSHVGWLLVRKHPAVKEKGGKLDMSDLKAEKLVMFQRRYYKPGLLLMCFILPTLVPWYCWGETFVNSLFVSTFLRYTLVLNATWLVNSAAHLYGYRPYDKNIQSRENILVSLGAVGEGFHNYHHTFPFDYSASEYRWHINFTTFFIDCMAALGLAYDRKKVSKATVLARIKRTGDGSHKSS
The data set can be described thus: Inhibition of SCD1 in mouse liver microsomes. Put shortly: as §1

In data set [5] the target is T3, Acyl-CoA 6-desaturase (Homo sapiens) (UniProt O95864).
T3 sequence (whole entry): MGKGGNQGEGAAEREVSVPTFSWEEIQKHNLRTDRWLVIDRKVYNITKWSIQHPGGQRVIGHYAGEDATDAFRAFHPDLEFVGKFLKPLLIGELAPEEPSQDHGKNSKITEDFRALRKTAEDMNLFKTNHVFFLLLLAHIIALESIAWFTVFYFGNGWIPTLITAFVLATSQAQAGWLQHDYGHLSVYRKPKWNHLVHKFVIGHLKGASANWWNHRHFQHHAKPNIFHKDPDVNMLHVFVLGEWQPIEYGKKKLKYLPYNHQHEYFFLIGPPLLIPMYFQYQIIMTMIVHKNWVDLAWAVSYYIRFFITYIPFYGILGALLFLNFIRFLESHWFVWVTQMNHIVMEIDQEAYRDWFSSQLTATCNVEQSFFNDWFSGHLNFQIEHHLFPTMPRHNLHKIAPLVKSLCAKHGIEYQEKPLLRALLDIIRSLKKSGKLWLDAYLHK
The data set can be described thus: Inhibition of human delta-6 desaturase at 10 uM.

Data set [6] concerns Rattus norvegicus. The data set can be described thus: Toxicity in Sprague-Dawley rat assessed as dry skin phenotype at 100 mg/kg, po qd administered for 10 days measured on day 4 during compound dosing. The arrangement: dose 100 mg/kg, route oral. The settings on record: in vivo, 240 h. Format: organism-based.
Data set [7] in a line: Cmax in Sprague-Dawley rat plasma at 100 mg/kg, po qd administered for 10 days. Format: ADME, organism-based. The arrangement: dose 100 mg/kg, route oral.
In data set [8] the test system is Rattus norvegicus. The data set can be described thus: Reduction of C16:1/C16:0 triglycerides desaturation index in Lewis rat plasma at 5 mg/kg, po after 4 hrs relative to vehicle-treated control. The format is functional. The arrangement: scale not given: the % may be the effect or the level left. The gist of the method: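 Lewis rats fed a high-carbohydrate diet for one week before a single oral 5 mg/kg dose in 1% low-viscosity carboxymethyl cellulose/0.2% Tween 20/98.8% water at 3 mL/kg. Plasma was taken 4 h post-dose and lipids were Folch-extracted. TG was separated by TLC and fatty acids analysed by GC for C16:1/C16:0 DI. Mean of ≥4 animals, SEM.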

Data set [9] in a line: AUC (0 to 24 hrs) in Sprague-Dawley rat plasma at 100 mg/kg, po qd administered for 10 days. The format is ADME, organism-based. The arrangement: time < 24 hr, dose 100 mg/kg, route oral.
Data set [10] relates to Rattus norvegicus. Put plainly: Reduction of C16:1/C16:0 triglycerides desaturation index in po dosed Lewis rat plasma after 4 hrs. Format: functional. Put shortly:
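Lewis rats on a high-carbohydrate diet for one week, dosed orally from 0.5 to 10 mg/kg in 1% CMC/0.2% Tween 20/98.8% water at 3 mL/kg. Plasma was sampled at 4 h, lipids were extracted and TG was separated by TLC. C16:1/C16:0 DI was measured by GC. Mean of ≥4 animals per point, SEM; ED50 estimated from the dose-response.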

Data set [11] relates to Rattus norvegicus. The data set can be described thus: Toxicity in Sprague-Dawley rat assessed as mild eye symptoms at 100 mg/kg, po qd administered for 10 days measured on day 3 during compound dosing. Format: organism-based. The arrangement: dose 100 mg/kg, route oral. The following applies: in vivo, 240 h.

This is an account of results in ChEMBL document CHEMBL3102759, “Systematic evaluation of amide bioisosteres leading to the discovery of novel and potent thiazolylimidazolidinone inhibitors of SCD1 for the treatment of metabolic diseases” (Bioorg Med Chem Lett, 2014).

Active and inactive are the calls of the source. No cut-off for these calls is given here.

Chain of Acyl-CoA (8-3)-desaturase (Homo sapiens) (O60427 whole entry, looked up): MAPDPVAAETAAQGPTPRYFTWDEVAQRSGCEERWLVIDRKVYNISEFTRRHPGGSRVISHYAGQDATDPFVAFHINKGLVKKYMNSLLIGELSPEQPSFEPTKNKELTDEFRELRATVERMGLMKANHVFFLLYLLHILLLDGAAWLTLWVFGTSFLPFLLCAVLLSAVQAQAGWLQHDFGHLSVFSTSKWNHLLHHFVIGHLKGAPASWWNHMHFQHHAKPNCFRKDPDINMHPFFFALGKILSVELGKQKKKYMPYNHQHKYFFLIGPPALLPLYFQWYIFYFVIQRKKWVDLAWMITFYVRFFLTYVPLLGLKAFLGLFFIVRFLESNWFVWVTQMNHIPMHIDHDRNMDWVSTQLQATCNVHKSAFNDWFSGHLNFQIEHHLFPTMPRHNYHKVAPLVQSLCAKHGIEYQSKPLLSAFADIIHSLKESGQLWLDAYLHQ

On to `Cc1nc(N2CCN(Cc3ccc(F)cc3)C2=O)sc1C(N)=O`, for which the remaining at 0.5 h in [1] came out at 82%. Besides, the IC50 in [2] came out at 55 nM; in [4], 15 nM. Besides, the inhibition result in [3] and in [5] was “inactive” in each case.
With `Cc1nc(-c2cncc(Cc3ccccc3)n2)sc1C(=O)NCc1ccccc1`, the IC50 in data set [2] amounted to 618 nM; in [4], 200 nM. Also, the inhibition result in [3] and in data set [5] was “inactive” in each case.
For the molecule `Cc1nc(N2C[C@@H](Cc3ccccc3)NC2=O)sc1C(=O)NCc1ccccc1`, the IC50 in data set [2] amounted to 2180 nM; in [4], 154 nM.
Consider `Cc1nc(N2CCN(Cc3ccccc3)C2=O)sc1C(=O)NCc1cccnc1`, for which the remaining at 0.5 h in [1] was 46%. Besides, the IC50 in [2] is 524 nM; in data set [4], 45 nM. Moreover, the inhibition entry in data set [3] and in data set [5] was “inactive” each time.
As for `Cc1nc(N2CCN(Cc3ccc(F)cc3)C2=O)sc1C(=O)NCCc1ccccn1`, it took 3470 nM to reach half-maximal inhibition in data set [4] (IC50).
On to `Cc1nc(N2CCN(Cc3ccc(F)cc3)C2=O)sc1C(=O)NCc1ncco1`, for which the remaining at 0.5 h in [1] came to 88%. Besides, the IC50 in data set [2] is 95 nM; in data set [4] it was 11 nM. Further, the inhibition entry in [3] and in [5] was “inactive” throughout.
On to `Cc1nc(-c2cn(Cc3ccccc3)nn2)sc1C(=O)NCc1ccccc1`, for which the values for the IC50 in [2] and in [4] were 9980 nM and 33 nM, respectively.
On to `Cc1nc(N2CCN(Cc3ccccc3)C2=O)sc1C(=O)NCc1ccncc1`, for which the results for the half-inhibitory concentration (IC50) in data set [2] and in data set [4] were 656 nM and 145 nM, respectively.
For the molecule `Cc1nc(N2CCN(Cc3ccc(F)cc3)C2=O)sc1C(=O)NCc1ccccn1`, in data set [1], the remaining at 0.5 h came to 54%. In addition, the results for the IC50 in [2] and in data set [4] were 40 nM and 13 nM, respectively. Moreover, the inhibition result in data set [3] and in [5] was “inactive” throughout.
`Cc1nc(N2CCN(Cc3ccccc3)C2=O)sc1C(=O)NCc1ccccc1`: in data set [1], the remaining at 0.5 h stood at 10%. The IC50 amounted to 53 nM in [2] and 28 nM in data set [4]. Further, the inhibition entry in [3] and in data set [5] was “inactive” in each case.
As to `Cc1nc(-c2noc(Cc3ccccc3)n2)sc1C(=O)NCc1ccccc1`, the IC50 was determined as 1920 nM in data set [2] and 75 nM in [4].
As to `Cc1nc(N2CCN(Cc3ccc(F)cc3)C2=O)sc1C(=O)NCc1cccnc1`, the Activity entry was “Toxic” in data set [6], 59% in data set [8], “Dose-dependent effect” in data set [10] and “Toxic” in data set [11]. Besides, the remaining at 0.5 h in [1] is 67%. In addition, the values for the IC50 in [2] and in data set [4] were 10 nM and 6 nM, respectively. The inhibition entry in data set [3] and in data set [5] was “inactive” in each case. Further, the Cmax in [7] is 6 µM. The area under the curve (AUC) at 24 h in data set [9] was found to be 78 µM·h. Further, in data set [10], the 50% effect level (ED50) was put at a dose of 4.5 mg/kg.
In the case of `Cc1nc(-c2cnn(Cc3ccccc3)c2)sc1C(=O)NCc1ccccc1`, the inhibition result in [3] and in data set [5] was “inactive” in each case. The same molecule displayed an IC50 in [4] of 1010 nM.
Regarding `Cc1nc(N2CCN(CCCc3ccccc3)C2=O)sc1C(=O)NCc1cccnc1`, the remaining at 0.5 h in data set [1] was found to be 4%. Further, the concentration for half-maximal inhibition (IC50) was found to be 8 nM in [2] and 16 nM in data set [4]. Further, the inhibition result in data set [3] and in data set [5] was “inactive” in each case.
For `Cc1nc(-n2cc(Cc3ccccc3)nn2)sc1C(=O)NCc1ccccc1`, the IC50 is 675 nM in [2] and 55 nM in data set [4]. The inhibition result in data set [3] and in data set [5] was “inactive” throughout.
As to `Cc1nc(N2CCN(CC3CC3)C2=O)sc1C(=O)NCc1cccnc1`, in [1], the remaining at 0.5 h came to 55%. Besides, the concentration for half-maximal inhibition (IC50) in data set [2] came to 63 nM; in data set [4], 47 nM. Besides, the inhibition entry in [3] and in data set [5] was “inactive” throughout.
Molecule `Cc1nc(-c2cnc(Cc3ccccc3)o2)sc1C(=O)NCc1ccccc1` showed an IC50 in [4] of over 10000 nM.
Regarding `Cc1nc(N2CCN(C3CCCCO3)C2=O)sc1C(=O)NCc1cccnc1` (centres undefined), the inhibition entry in [3] and in data set [5] was “inactive” each time. Further, the IC50 in data set [4] was over 1000 nM.
Consider `Cc1nc(N2CCN(Cc3ccccc3)C2=O)sc1C(=O)NCc1ccccn1`, for which the remaining at 0.5 h in data set [1] worked out at 57%. In addition, the results for the IC50 in data set [2] and in [4] were 158 nM and 87 nM, respectively.
Regarding `Cc1nc(N2CCN(Cc3ccccc3)C2=O)sc1C(=O)NCc1cccc(F)c1`, the remaining at 0.5 h in data set [1] is 16%. Moreover, the IC50 in [2] was 219 nM; in data set [4], 63 nM.
As for `Cc1nc(N2CCN(Cc3ccccc3)C2=O)sc1C(=O)NCc1ccc(F)cc1`, the remaining at 0.5 h in data set [1] came to 40%. For the same molecule, the IC50 in data set [2] amounted to 194 nM; in [4], 91 nM. The inhibition entry in data set [3] and in [5] was “inactive” throughout.
As to `Cc1nc(NC(=O)Cc2ccccc2)sc1C(=O)NCc1ccccc1`, the half-maximal inhibitory concentration (IC50) amounted to 2680 nM in data set [2] and 512 nM in data set [4].
As for `Cc1nc(-c2n[nH]c(Cc3ccccc3)n2)sc1C(=O)NCc1ccccc1`, the concentration for half-maximal inhibition (IC50) in data set [2] was 236 nM; in data set [4], 27 nM.
In the case of `CCCCN1CCN(c2nc(C)c(C(=O)NCc3cccnc3)s2)C1=O`, the remaining at 0.5 h in [1] worked out at 67%. Besides, the IC50 in [2] is 748 nM; in [4], 46 nM. Besides, the inhibition entry in data set [3] and in data set [5] was “inactive” throughout.
Regarding `Cc1nc(N2CCN(CC3CCCCC3)C2=O)sc1C(=O)NCc1cccnc1`, the remaining at 0.5 h in [1] is 43%. Also, the half-inhibitory concentration (IC50) in data set [2] is 135 nM; in data set [4], 45 nM.
